Reference: ChEMBL document CHEMBL1687903, “Claurailas A-D, cytotoxic carbazole alkaloids from the roots of Clausena harmandiana” (J Nat Prod, 2011)

Columns and labels:
[1] = test system: Vero; experiment: Cytotoxicity against african green monkey Vero cells by green fluorescent protein microplate assay; assay type: cell-based; conditions: Chlorocebus sabaeus
Outline: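 Green fluorescent protein-based assay on Vero cells (African green monkey kidney), used as the normal-cell counterscreen, with ellipticine as reference substance. Activity reported as IC50 in μM.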

[2] = test system: NCI-H187; experiment: Cytotoxicity against human NCI-H187 by resazurin microplate assay; assay type: functional, cell-based
Outline: (§1)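 Resazurin microplate assay (REMA) on human epidermoid carcinoma KB and human small cell lung cancer NCI-H187 lines, with ellipticine as reference substance. Activity reported as IC50 in μM.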

[3] = test system: KB; experiment: Cytotoxicity against human KB cells by resazurin microplate assay; assay type: functional, cell-based; outline: as §1

Structure (SMILES) | IC50 [1] | IC50 [2] | IC50 [3]
COc1ccc2c(c1)[nH]c1c(O)cc(C=O)cc12 | 180 µM | 10.4 µM | 10.7 µM
COc1ccc2c(c1)[nH]c1c(CC=C(C)C)c(O)c(C=O)cc12 | > 200 µM | 1.68 µM | 2.75 µM
CC(C)=CCc1c(O)c(C=O)cc2c1[nH]c1cc(O)ccc12 [7-HYDROXYHEPTAPHYLLINE] | 41.2 µM | 14.6 µM | 27.9 µM
COc1ccc2c(c1)[nH]c1c(OC)cc(C=O)cc12 [CLAURAILAS A] | > 200 µM | 13.5 µM | > 200 µM
Cc1cc2c([nH]c3c(O)cccc32)c2c1OC(C)(C)C=C2 [CLAURAILAS B] | > 200 µM | > 200 µM | > 200 µM
COC(=O)c1ccc2[nH]c3ccc4c(c3c2c1)C=CC(C)(C)O4 [CLAURAILAS C] | > 200 µM | > 200 µM | > 200 µM
CC1(C)C=Cc2c(ccc3[nH]c4cc(O)c(C=O)cc4c23)O1 [CLAURAILAS D] | 29.4 µM | 7.54 µM | 30.6 µM
COC(=O)c1cc(O)c2[nH]c3ccccc3c2c1 [CLAUSINE E] | 152 µM | 94.6 µM | 108 µM
COc1ccc2c(c1)[nH]c1cc(OC)c(C(=O)O)cc12 [CLAUSINE K] | 178 µM | 139 µM | > 200 µM
O=Cc1cc2c(cc1O)[nH]c1cc(O)ccc12 [CLAUSINE O] | 64.6 µM | 74.7 µM | 59.6 µM
C=CC(C)(C)c1c2c(c(OC)c3ccc(=O)oc13)C=CC(C)(C)O2 [DENTATIN] | > 200 µM | 45.4 µM | 114 µM
Cc1c2ccncc2c(C)c2c1[nH]c1ccccc12 [ELLIPTECINE] | 3.82 µM | 2.76 µM | –
Cc1cc2c([nH]c3ccccc32)c2c1OC(C)(C)C=C2 [GRINIMIBINE] | > 200 µM | 22.4 µM | 7.02 µM
CC(C)=CCc1c(O)c(C=O)cc2c1[nH]c1ccccc12 [HEPTAPHYLLINE] | 92.5 µM | 1.32 µM | 1.61 µM
COc1ccc2c(c1)[nH]c1cc(OC)c(C=O)cc12 [LANSINE] | > 200 µM | 102 µM | > 200 µM
COc1cc(C=O)cc2c1[nH]c1ccccc12 [MURRAYANINE] | > 200 µM | 11.5 µM | 72.2 µM
C=CC(C)(C)c1c2c(c(O)c3ccc(=O)oc13)C=CC(C)(C)O2 [NORDENTATIN] | 56.4 µM | 11.8 µM | 20.6 µM
O=Cc1cc(O)c2[nH]c3ccccc3c2c1 [O-DEMETHYLMURRAYANINE] | 104 µM | 19.2 µM | 5.49 µM
COc1c2c(cc3oc(=O)ccc13)OC(C)(C)C=C2 [XANTHOXYLETIN] | > 200 µM | > 200 µM | 133 µM
